Paper PMC9050788 (European Journal of Drug Metabolism and Pharmacokinetics, 2022)
“Also recorded” adds a separate entry of the source. Blank lines part the entries; values can stand above or below the molecule they belong to.

Assays:
[1] = system: CYP2C9; settings: data on file; cited from earlier work
[2] = system: CYP2B6; settings: data on file; cited from earlier work
[3] = Safety across the three phase I DDI studies; assay type: in vivo, human; settings: all three studies, healthy volunteers
How it was run: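 Safety population comprised all subjects receiving at least one dose of study medication. Adverse events were summarised descriptively.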

[4] = system: CYP3A4; settings: data on file; cited from earlier work
[5] = Phase I DDI study of abrocitinib with fluvoxamine; assay type: in vivo, human
[6] = population analyses; ref data on file; cited from earlier work
[7] = system: organic anion transporter 3 (OAT3); settings: in vitro transporter profiling; ref data on file; cited from earlier work
[8] = after a single oral dose of abrocitinib; ref data on file; cited from earlier work
[9] = Phase I DDI study of abrocitinib with fluconazole; assay type: in vivo, human
[10] = Single vs multiple-dose; assay type: in vivo, human; settings: for Mean (SD) plasma concentration: abrocitinib 200 mg once daily; for Contribution to the total active moiety (unbound, adjusted for relative potencies): at steady state with 200 mg QD dosing
[11] = Phase I DDI study of abrocitinib with probenecid; assay type: in vivo, human
[12] = Phase I DDI study of abrocitinib with rifampin; assay type: in vivo, human
[13] = system: cytochrome P450 (CYP) 2C19; settings: CYP2C19; data on file; cited from earlier work
[14] = cited from earlier work
[15] = plasma protein binding; ref data on file; cited from earlier work
[16] = Abrocitinib 100 mg single dose (n = 12), fluvoxamine study
[17] = Abrocitinib 100 mg single dose + fluvoxamine 50 mg QD (n = 12)
[18] = with fluvoxamine vs abrocitinib alone, active moiety unbound
[19] = Abrocitinib 100 mg single dose (n = 12), fluconazole study
[20] = Abrocitinib 100 mg single dose + fluconazole 200 mg QD (n = 12)
[21] = with fluconazole vs abrocitinib alone, active moiety unbound
[22] = Abrocitinib 100 mg single dose (n = 12), probenecid study
[23] = Abrocitinib 200 mg single dose + Probenecid 1000 mg BID (n = 12)
[24] = with probenecid vs abrocitinib alone, active moiety unbound
[25] = Abrocitinib 100 mg single dose (n = 12), rifampin study
[26] = Abrocitinib 200 mg single dose + Rifampin 600 mg QD (n = 12)
[27] = with rifampin vs abrocitinib alone, active moiety unbound
[28] = Probenecid 1000 mg BID (n = 12)

- Subjects with TRAEs [5, 16]: 3 (25.0) n (%)
- Subjects with TRAEs [5, 17]: 3 (25.0) n (%)
- Increase in AUCinf [5, 18]: 2.8 fold
- Increase in Cmax [5, 18]: 1.8 fold
- Subjects with TRAEs [9, 19]: 2 (16.7) n (%)
- Subjects with TRAEs [9, 20]: 6 (50.0) n (%)
- Increase in AUCinf [9, 21]: 4.8 fold
- Increase in Cmax [9, 21]: 1.9 fold
- Mean (SD) plasma concentration ([10]; before dosing on Day 2): 9.16 (7.96) ng/mL
- Mean (SD) plasma concentration ([10]; before dosing on Day 3): 15.01 (21.38) ng/mL
- Mean (SD) plasma concentration ([10]; before dosing on Day 4): 14.95 (15.88) ng/mL
- concentration at 24 h ([10]; human, plasma, oral, 200 mg): 11.3 ng/mL
- Time to steady-state plasma concentrations ([10]; once-daily administration, achieved by Day 3 of dosing): ≤ 48 h
- Subjects with TRAEs [11, 22]: 2 (16.7) n (%)
- Subjects with TRAEs [11, 23]: 4 (33.3) n (%)
- Increase in Cmax [11, 24]: 1.2 fold
- Subjects with TRAEs [12, 25]: 2 (16.7) n (%)
- Subjects with TRAEs [12, 26]: 4 (33.3) n (%)
- Decrease in AUCinf [12, 27]: 87.6%
- Decrease in Cmax [12, 27]: 79.1%
SMILES: CCCS(=O)(=O)N[C@H]1C[C@@H](N(C)c2ncnc3[nH]ccc23)C1 [Abrocitinib, N-{cis-3-[Methyl(7H-pyrrolo[2,3-d]pyrimidin-4-yl)amino]cyclobutyl}propane-1-sulfo namide]
- Contribution to abrocitinib metabolism [1]: 30%
- Contribution to abrocitinib metabolism [2]: 6%
- Serious or severe adverse events [3]: No serious or severe adverse events
- Contribution to abrocitinib metabolism [4]: 11%
- Subjects with TEAEs [5, 16]: 3 (25.0) n (%)
- Subjects with TEAEs [5, 17]: 6 (50.0) n (%)
- Sex-related differences in pharmacokinetics [6]: no sex-related differences
- Substrate of OAT3 [7]: not a substrate
- Share of circulating species [8]: 26%
- Subjects with TEAEs [9, 19]: 2 (16.7) n (%)
- Subjects with TEAEs [9, 20]: 7 (58.3) n (%)
- Subjects with TEAEs [11, 22]: 6 (50.0) n (%)
- Subjects with TEAEs [11, 23]: 5 (41.7) n (%)
- Subjects with TEAEs [12, 25]: 2 (16.7) n (%)
- Subjects with TEAEs [12, 26]: 4 (33.3) n (%)
- Contribution to abrocitinib metabolism [13]: 53%
- Parent drug excreted unchanged in the urine [14]: 1.0–4.4%

- Contribution to the total active moiety (unbound, adjusted for relative potencies) [10]: ~ 10%
- Increase in Cmax [11, 24]: 1.4 fold
SMILES: CN(c1ncnc2[nH]ccc12)[C@H]1C[C@@H](NS(=O)(=O)CCCO)C1 [M1]
- Fraction unbound in plasma (fu) [15]: 0.63
- Substrate of OAT3 [7]: substrates; also recorded: in part a substrate
- Share of circulating species [8]: 11%

Second part, the molecule before the results:

SMILES: CC(O)CS(=O)(=O)N[C@H]1C[C@@H](N(C)c2ncnc3[nH]ccc23)C1 (stereo partly shown) [M2]
- Fraction unbound in plasma (fu) [15]: 0.71
- Substrate of OAT3 [7]: substrates; also recorded: in part a substrate
- Share of circulating species [8]: 12%
- Contribution to the total active moiety (unbound, adjusted for relative potencies) [10]: ~ 30%
- Increase in AUCinf [11, 24]: 2.2 fold
- Increase in Cmax [11, 24]: 1.3 fold

SMILES: CCCN(CCC)S(=O)(=O)c1ccc(C(=O)O)cc1 [Probenecid, reference compound]
- Subjects with TEAEs [11, 28]: 2 (16.7) n (%)
- Subjects with TRAEs [11, 28]: 2 (16.7) n (%)

SMILES: CO[C@H]1/C=C/O[C@@]2(C)Oc3c(C)c(O)c4c(O)c(c(/C=N/N5CCN(C)CC5)c(O)c4c3C2=O)NC(=O)/C(C)=C\C=C\[C@H](C)[C@H](O)[C@@H](C)[C@@H](O)[C@@H](C)[C@H](OC(C)=O)[C@@H]1C [Rifampin, reference compound]
- Subjects with TEAEs ([12]; Rifampin 600 mg QD (n = 12)): 10 (83.3) n (%)
- Subjects with TRAEs ([12]; Rifampin 600 mg QD (n = 12)): 10 (83.3) n (%)
